According to ChEMBL document CHEMBL1142628, “Antineoplastic agents 430. Isolation and structure of cribrostatins 3, 4, and 5 from the republic of maldives cribrochalina species” (2000):
Values after ≈ are worked out from the molar mass of the structure shown. Active and inactive are the calls of the source. No cut-off for these calls is given here.

Legend:
[1] = test system: Candida albicans; test: Antifungal activity against Candida albicans ATCC 90028 at 100 ug/disk by disk diffusion method; assay type: functional, organism-based
[2] = test system: Cryptococcus neoformans; test: Antifungal activity against Cryptococcus neoformans ATCC 90112 at 100 ug/disk by disk diffusion method; assay type: functional, organism-based
[3] = test system: Micrococcus luteus; test: Antibacterial activity against Micrococcus luteus Presque Isle 456 at 100 ug/disk by disk diffusion method; assay type: functional, organism-based
[4] = test system: Staphylococcus aureus; test: Antibacterial activity against Staphylococcus aureus ATCC 29213 at 100 ug/disk by disk diffusion method; assay type: functional, organism-based
[5] = test system: Enterococcus faecalis; test: Antibacterial activity against Enterococcus faecalis ATCC 29212 at 100 ug/disk by disk diffusion method; assay type: functional, organism-based
[6] = test system: Bacillus subtilis; test: Antibacterial activity against Bacillus subtilis Presque Isle 620 at 100 ug/disk by disk diffusion method; assay type: functional, organism-based
[7] = test system: Streptococcus pneumoniae; test: Antibacterial activity against Streptococcus pneumoniae ATCC 6303 at 100 ug/disk by disk diffusion method; assay type: functional, organism-based
[8] = test system: Stenotrophomonas maltophilia; test: Antibacterial activity against Stenotrophomonas maltophilia ATCC 13637 at 100 ug/disk by disk diffusion method; assay type: functional, organism-based
[9] = test system: Escherichia coli; test: Antibacterial activity against Escherichia coli ATCC 25922 at 100 ug/disk by disk diffusion method; assay type: functional, organism-based
[10] = test system: Enterobacter cloacae; test: Antibacterial activity against Enterobacter cloacae ATCC 13047 at 100 ug/disk by disk diffusion method; assay type: functional, organism-based
[11] = test system: Neisseria gonorrhoeae; test: Antibacterial activity against Neisseria gonorrhoeae ATCC 49226 by disk diffusion method; assay type: functional
[12] = test system: Cryptococcus neoformans; test: Antifungal activity against Cryptococcus neoformans ATCC 90112 by disk diffusion method; assay type: functional
[13] = test system: Micrococcus luteus; test: Antibacterial activity against Micrococcus luteus Presque Isle 456 by disk diffusion method; assay type: functional
[14] = test system: Staphylococcus aureus; test: Antibacterial activity against Staphylococcus aureus ATCC 29213 by disk diffusion method; assay type: functional
[15] = test system: Bacillus subtilis; test: Antibacterial activity against Bacillus subtilis Presque Isle 620 by disk diffusion method; assay type: functional
[16] = test system: Streptococcus pneumoniae; test: Antibacterial activity against Streptococcus pneumoniae ATCC 6303 by disk diffusion method; assay type: functional
[17] = test system: Streptococcus pneumoniae; test: Antibacterial activity against penicillin-resistant Streptococcus pneumoniae isolate by disk diffusion method; assay type: functional
[18] = test system: Streptococcus pneumoniae; test: Antibacterial activity against invasive Streptococcus pneumoniae isolate by disk diffusion method; assay type: functional
[19] = test system: Streptococcus sp. 'group A'; test: Antibacterial activity against group A Streptococcus isolate at 100 ug/disk by disk diffusion method; assay type: functional, organism-based
[20] = test system: Candida albicans; test: Antifungal activity against Candida albicans ATCC 90028 by disk diffusion method; assay type: functional
[21] = test system: BXPC-3; test: Growth inhibition of human BXPC3 cells; assay type: functional
[22] = test system: OVCAR-3; test: Growth inhibition of human OVCAR-3 cells; assay type: functional
Method in brief: (§1)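 NCI 60-cell-line screen run by the standard NCI protocol. Each test agent ran in quadruplicate, with a top concentration of 10^-5 M and five log-spaced dilutions. GI50 values were averaged and reported as negative log GI50.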

[23] = test system: SF-295; test: Growth inhibition of human SF295 cells; assay type: functional
Method in brief: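 NCI human tumor cell line panel screen run to the standard NCI protocol. Each compound tested in quadruplicate with a top concentration of 10^-5 M and five log-spaced dilutions. GI50 values were averaged across replicates and reported as negative log GI50.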

[24] = test system: NCI-H460; test: Growth inhibition of human NCI-H460 cells; assay type: functional; method in brief: as §1
[25] = test system: KM-20L2; test: Growth inhibition of human KM20L2 cells; assay type: functional
[26] = test system: DU-145; test: Growth inhibition of human DU145 cells; assay type: functional; method in brief: as §1
[27] = test system: P388; test: Growth inhibition of mouse P388 cells; assay type: functional

CC1=C(N)C(=O)c2c(ccnc2C)C1=O [CRIBROSTATIN 1]
Activity [1]: inactive | Activity [2]: inactive | Activity [3]: inactive | Activity [4]: inactive | Activity [5]: inactive | Activity [6]: inactive | Activity [7]: inactive | Activity [8]: inactive | Activity [9]: inactive | Activity [10]: inactive | MIC [11]: 0.39 µg/disc

CCOC1=C(C)C(=O)c2cc(=O)n(C)cc2C1=O [CRIBROSTATIN 2]
MIC [12]: 12.5 µg/disc | MIC [13]: 50 µg/disc | MIC [14]: 12.5 µg/disc | Activity [5]: inactive | MIC [15]: 25 µg/disc | MIC [16]: 12.5 µg/disc | MIC [17]: 25 µg/disc | MIC [18]: 50 µg/disc | Activity [19]: inactive | Activity [8]: inactive | Activity [9]: inactive | Activity [10]: inactive | MIC [11]: 0.39 µg/disc | MIC [20]: 3.12 µg/disc

C/C=C(/C)C(=O)OCc1nccc2c1C(=O)C(NC)=C(C)C2=O [CRIBROSTATIN 4]
GI50 [21]: 0.29 µg/mL (≈ 0.923 µM) | GI50 [22]: 0.18 µg/mL (≈ 0.573 µM) | GI50 [23]: 0.36 µg/mL (≈ 1.15 µM) | GI50 [24]: 0.22 µg/mL (≈ 0.7 µM) | GI50 [25]: 0.14 µg/mL (≈ 0.445 µM) | GI50 [26]: 0.3 µg/mL (≈ 0.954 µM) | GI50 [27]: 0.045 µg/mL (≈ 0.143 µM) | EC50 ([27]; read-out: ED50 (the source's name)): 0.045 µg/mL (≈ 0.143 µM) | Activity [1]: inactive | Activity [2]: inactive | MIC [13]: 50 µg/disc | Activity [4]: inactive | Activity [5]: inactive | Activity [6]: inactive | Activity [7]: inactive | Activity [8]: inactive | Activity [9]: inactive | MIC [11]: 6.25 µg/disc
